Laboratory results as given in ChEMBL document CHEMBL1255303, “In vitro and in vivo antifungal activities of T-2307, a novel arylamidine” (2008).
In brackets after ≈: the same amount, converted by molar mass. Activity calls are given as the source filed them. The rule behind the calls is not given here.

How the values were obtained:
[1] = system: Nakaseomyces glabratus; test: Antifungal activity against Candida glabrata ATCC 90030 after 48 hrs by broth microdilution method; type: functional; details: ATCC 90030, 48 h
Procedure, shortened: (§1)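 CLSI M27-A2 (yeasts) / M38-A (moulds) broth microdilution in RPMI 1640 buffered to pH 7.0 with 0.165 M MOPS. Malassezia furfur got the same medium supplemented with glucose, bile salts, glycerol, glycerol monostearate and Tween 20. Final inoculum 0.65 × 10^3–2.5 × 10^3 CFU/ml for yeasts and 0.87 × 10^4–3.8 × 10^4 CFU/ml for filamentous fungi. Incubation at 35°C except M. racemosus and F. solani, which were held at 30°C.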

[2] = system: Meyerozyma guilliermondii; test: Antifungal activity against Candida guilliermondii IFO 10279 after 48 hrs by broth microdilution method; type: functional; details: IFO 10279, 48 h; procedure, shortened: as §1
[3] = system: Candida parapsilosis; test: Antifungal activity against Candida parapsilosis NBRC 10219 after 48 hrs by broth microdilution method; type: functional; details: Lodderomyces parapsilosis, NBRC 10219, 48 h
Procedure, shortened: (§2)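 CLSI M27-A2 (yeasts) or M38-A (A. fumigatus) broth microdilution in RPMI 1640 buffered to pH 7.0 with 0.165 M MOPS. Final inocula were 0.65–2.5 × 10^3 CFU/ml for yeasts and 0.87–3.8 × 10^4 CFU/ml for filamentous fungi. Incubation was at 35°C for about 48 h (72 h for C. neoformans). MIC was the lowest concentration giving a prominent (~50%) turbidity drop versus growth control; amphotericin B required complete inhibition.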

[4] = system: Candida tropicalis; test: Antifungal activity against Candida tropicalis IFO 1400 after 48 hrs by broth microdilution method; type: functional; details: IFO 1400, 48 h; procedure, shortened: as §1
[5] = system: Cryptococcus neoformans; test: Antifungal activity against Cryptococcus neoformans ATCC 90112 after 72 hrs by broth microdilution method; type: functional; details: ATCC 90112, 72 h; procedure, shortened: as §2
[6] = system: Cryptococcus neoformans; test: Antifungal activity against Cryptococcus neoformans TIMM 0354 after 72 hrs by broth microdilution method; type: functional; details: TIMM 0354, 72 h; procedure, shortened: as §2
[7] = system: Aspergillus fumigatus; test: Antifungal activity against Aspergillus fumigatus ATCC 16424 after 48 hrs by broth microdilution method; type: functional; details: ATCC 16424, 48 h; procedure, shortened: as §2
[8] = system: Aspergillus niger; test: Antifungal activity against Aspergillus niger NBRC 33023 after 48 hrs by broth microdilution method; type: functional; details: NBRC 33023, 48 h; procedure, shortened: as §1
[9] = system: Aspergillus terreus; test: Antifungal activity against Aspergillus terreus NBRC 33026 after 48 hrs by broth microdilution method; type: functional; details: NBRC 33026, 48 h; procedure, shortened: as §1
[10] = system: Scedosporium boydii; test: Antifungal activity against Pseudallescheria boydii NBRC 32229 after 72 hrs by broth microdilution method; type: functional; details: NBRC 32229, 72 h; procedure, shortened: as §1
[11] = system: Rhizopus arrhizus; test: Antifungal activity against Rhizopus oryzae NBRC 31005 after 24 hrs by broth microdilution method; type: functional; details: NBRC 31005, 24 h; procedure, shortened: as §1
[12] = system: Lichtheimia corymbifera; test: Antifungal activity against Absidia corymbifera NBRC 4009 after 24 hrs by broth microdilution method; type: functional; details: NBRC 4009, 24 h; procedure, shortened: as §1
[13] = system: Trichophyton rubrum; test: Antifungal activity against Trichophyton rubrum NBRC 5467 after 72 hrs by broth microdilution method; type: functional; details: NBRC 5467, 72 h; procedure, shortened: as §1
[14] = system: Candida albicans; test: Antifungal activity against Candida albicans ATCC 96901 after 47 hrs by broth microdilution method; type: functional; details: ATCC 96901, 47 h
Procedure, shortened: (§3)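 Fluconazole-resistant or susceptible-dose-dependent ATCC C. albicans strains were tested by CLSI M27-A2 broth microdilution in RPMI 1640–0.165 M MOPS, pH 7.0, with a final inoculum of 1.1–1.5 × 10^3 CFU/ml at 35°C for about 47 h. MIC was the lowest concentration with a prominent (~50%) turbidity decrease relative to growth control; amphotericin B was read at complete inhibition.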

[15] = system: Candida albicans; test: Antifungal activity against Candida albicans ATCC MYA-573 after 47 hrs by broth microdilution method; type: functional; details: ATCC MYA-573, 47 h; procedure, shortened: as §3
[16] = system: Candida albicans; test: Antifungal activity against Candida albicans ATCC MYA-574 after 47 hrs by broth microdilution method; type: functional; details: ATCC MYA-574, 47 h
Procedure, shortened: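 Fluconazole-resistant or susceptible-dose-dependent C. albicans ATCC strains were tested by broth microdilution in RPMI 1640-MOPS. Inoculum was 1.1 × 10^3–1.5 × 10^3 CFU/ml, with incubation at 35°C for about 47 h. Yeast MIC was read as about 50% turbidity decrease relative to growth control, except amphotericin B, read at complete inhibition.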

[17] = system: Candida albicans; test: Antifungal activity against Candida albicans ATCC MYA-575 after 47 hrs by broth microdilution method; type: functional; details: ATCC MYA-575, 47 h; procedure, shortened: as §3
[18] = system: Candida albicans; test: Antifungal activity against Candida albicans ATCC MYA-1003 after 47 hrs by broth microdilution method; type: functional; details: ATCC MYA-1003, 47 h; procedure, shortened: as §3
[19] = system: Nakaseomyces glabratus; test: Antifungal activity against Candida glabrata clinical isolates after 48 hrs by broth microdilution method; type: functional
Procedure, shortened: (§4)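 Clinical isolates from Japanese hospitals or culture collections were tested by broth microdilution in RPMI 1640-MOPS. Inoculum was 0.57 × 10^3–2.5 × 10^3 CFU/ml for yeasts and 0.4 × 10^4–3.3 × 10^4 CFU/ml for filamentous fungi. Incubation was at 35°C for about 48 h, or 72 h where footnoted. Results were summarised as MIC range, MIC50 and MIC90.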

[20] = system: Candida parapsilosis; test: Antifungal activity against Candida parapsilosis clinical isolates after 48 hrs by broth microdilution method; type: functional; details: Lodderomyces parapsilosis
Procedure, shortened: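 Japanese hospital Candida isolates were tested by CLSI M27-A2 broth microdilution in RPMI 1640–MOPS, pH 7.0, with inocula of 0.57–2.5 × 10^3 CFU/ml at 35°C for about 48 h. Inocula came from 24-h potato dextrose agar cultures. MIC was the lowest concentration with about 50% turbidity reduction versus growth control (complete inhibition for amphotericin B). Range, MIC50 and MIC90 were reported.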

[21] = system: Cryptococcus neoformans; test: Antifungal activity against Cryptococcus neoformans clinical isolates after 72 hrs by broth microdilution method; type: functional; procedure, shortened: as §4
[22] = system: Aspergillus fumigatus; test: Antifungal activity against Aspergillus fumigatus IFM 46895 infected ICR mouse assessed as delay in mortality of mouse at 1 mg/kg after 6 days; type: functional, organism-based; set-up: dose 1 mg/kg
Procedure, shortened: (§5)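 Male ICR mice, 4 weeks old and SPF, were made neutropenic with intraperitoneal cyclophosphamide. The schedule was 200 mg/kg on day −3 (day −4 for Cryptococcus) plus 100 mg/kg on day +1. Infection was by tail-vein injection of 0.2 ml suspension: C. albicans 3.0 × 10^4, C. neoformans 9.1 × 10^4, A. fumigatus conidia 8.4 × 10^4 CFU/mouse. Drugs were given subcutaneously once daily for 7 days from 2 h post-infection; controls received saline. Groups had 8–10 mice.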

[23] = system: Candida albicans; test: Antifungal activity against Candida albicans TIMM 1623 infected ICR mouse after 6 days; type: functional; details: TIMM 1623, 144 h; procedure, shortened: as §5

SMILES: C[C@@H]1[C@H](O)[C@@H](C)/C=C/C=C/C=C/C=C/C=C/C=C/C=C/[C@H](O[C@@H]2O[C@H](C)[C@@H](O)[C@H](N)[C@@H]2O)C[C@@H]2O[C@](O)(C[C@@H](O)C[C@@H](O)[C@H](O)CC[C@@H](O)C[C@@H](O)CC(=O)O[C@H]1C)C[C@H](O)[C@H]2C(=O)O [AMPHOTERICIN B]
- MFC [1]: 1 µg/mL (≈ 1.08 µM)
- MIC [1]: 1 µg/mL (≈ 1.08 µM)
- MFC [2]: 1 µg/mL (≈ 1.08 µM)
- MIC [2]: 0.5 µg/mL (≈ 0.541 µM)
- MFC [3]: 1 µg/mL (≈ 1.08 µM)
- MIC [3]: 1 µg/mL (≈ 1.08 µM)
- MFC [4]: 1 µg/mL (≈ 1.08 µM)
- MIC [4]: 1 µg/mL (≈ 1.08 µM)
- MFC [5]: 1 µg/mL (≈ 1.08 µM)
- MIC [5]: 1 µg/mL (≈ 1.08 µM)
- MFC [6]: 1 µg/mL (≈ 1.08 µM)
- MIC [6]: 1 µg/mL (≈ 1.08 µM)
- MFC [7]: 2 µg/mL (≈ 2.16 µM)
- MIC [7]: 1 µg/mL (≈ 1.08 µM)
- MFC [8]: 2 µg/mL (≈ 2.16 µM)
- MIC [8]: 2 µg/mL (≈ 2.16 µM)
- MFC [9]: > 64 µg/mL
- MIC [9]: 2 µg/mL (≈ 2.16 µM)
- MFC [10]: > 64 µg/mL
- MIC [10]: > 64 µg/mL
- MFC [11]: 1 µg/mL (≈ 1.08 µM)
- MIC [11]: 1 µg/mL (≈ 1.08 µM)
- MFC [12]: > 64 µg/mL
- MIC [12]: 2 µg/mL (≈ 2.16 µM)
- MFC [13]: 1 µg/mL (≈ 1.08 µM)
- MIC [13]: 1 µg/mL (≈ 1.08 µM)
- MIC [14]: 1 µg/mL (≈ 1.08 µM)
- MIC [15]: 2 µg/mL (≈ 2.16 µM)
- MIC [16]: 1 µg/mL (≈ 1.08 µM)
- MIC [17]: 2 µg/mL (≈ 2.16 µM)
- MIC [18]: 2 µg/mL (≈ 2.16 µM)
- MIC [19]: 1 µg/mL (≈ 1.08 µM)
- MIC50 [19]: 1 µg/mL (≈ 1.08 µM)
- MIC90 [19]: 2 µg/mL (≈ 2.16 µM)
- MIC50 [20]: 2 µg/mL (≈ 2.16 µM)
- MIC90 [20]: 2 µg/mL (≈ 2.16 µM)
- MIC [21]: 1 µg/mL (≈ 1.08 µM)
- MIC50 [21]: 1 µg/mL (≈ 1.08 µM)
- MIC90 [21]: 1 µg/mL (≈ 1.08 µM)
- Activity [22]: Active
- ED50 [23]: 0.0466 mg/kg
